According to ChEMBL document CHEMBL5058577, “EUbOPEN Chemogenomics Library 2 (Multiplex)” (2022):

System: U2OS
Assay: Multiplex assay against U2OS
Type: toxicity, cell-based
Conditions: human
How it was run: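 Per cents of healthy-nucleus cells form the tubulin, mitochondrial-mass and membrane-permeability phenotype values. Live cells were stained at seeding with Hoechst33342, BioTracker Green Microtubule Cytoskeleton Dye, MitoTracker Red and Annexin V Alexa Fluor 680. After compound addition they were imaged on a CQ1 microscope at 37°C and 5% CO2, and CellPathfinder machine-learning gating split them into Hoechst high-intensity objects or normal cells, normal cells into healthy, pyknosed or fragmented nuclei, and pyknosed cells into mitotic or apoptotic.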

[1] = 12 h, 1 µM, compound concentration 1 uM, replicate 1
[2] = 12 h, 1 µM, compound concentration 1 uM, replicate 2
[3] = 12 h, 10 µM, compound concentration 10 uM, replicate 1
[4] = 12 h, 10 µM, compound concentration 10 uM, replicate 2
[5] = 24 h, 1 µM, compound concentration 1 uM, replicate 1
[6] = 24 h, 1 µM, compound concentration 1 uM, replicate 2
[7] = 24 h, 10 µM, compound concentration 10 uM, replicate 1
[8] = 24 h, 10 µM, compound concentration 10 uM, replicate 2
[9] = 48 h, 1 µM, compound concentration 1 uM, replicate 1
[10] = 48 h, 1 µM, compound concentration 1 uM, replicate 2
[11] = 48 h, 10 µM, compound concentration 10 uM, replicate 1
[12] = 48 h, 10 µM, compound concentration 10 uM, replicate 2

Question: What does the source list for Cc1sc2c(c1C)C(c1ccc(Cl)cc1)=N[C@@H](CC(=O)NCCCCCCCCNC(=O)COc1cccc3c1C(=O)N(C1CCC(=O)NC1=O)C3=O)c1nnc(C)n1-2 (stereo partly specified)?
Answer: Population Apoptotic (%) [1]: 93%; Population Fragmented Nuclei (%) [1]: 43%; Population Healthy Nuclei (%) [1]: 49%; Population Hoechst High Intensity Objects (%) [1]: 11%; Population Membrane Permeable-Phenotype (%) [1]: 9%; Population Mitochondria Different-Phenotype (%) [1]: 4%; Population Mitotic Cells (%) [1]: 6%; Population Normal (%) [1]: 88%; Population Pyknosed Nuclei (%) [1]: 6%; Population Tubulin-Different-Phenotype (%) [1]: 5%; Total Cell Count [1]: 269; Population Apoptotic (%) [2]: 87%; Population Fragmented Nuclei (%) [2]: 13%; Population Healthy Nuclei (%) [2]: 80%; Population Hoechst High Intensity Objects (%) [2]: 0%; Population Membrane Permeable-Phenotype (%) [2]: 5%; Population Mitochondria Different-Phenotype (%) [2]: 1%; Population Mitotic Cells (%) [2]: 12%; Population Normal (%) [2]: 99%; Population Pyknosed Nuclei (%) [2]: 5%; Population Tubulin-Different-Phenotype (%) [2]: 3%; Total Cell Count [2]: 136; Population Apoptotic (%) [3]: 86%; Population Fragmented Nuclei (%) [3]: 31%; Population Healthy Nuclei (%) [3]: 55%; Population Hoechst High Intensity Objects (%) [3]: 5%; Population Membrane Permeable-Phenotype (%) [3]: 2%; Population Mitochondria Different-Phenotype (%) [3]: 4%; Population Mitotic Cells (%) [3]: 13%; Population Normal (%) [3]: 94%; Population Pyknosed Nuclei (%) [3]: 13%; Population Tubulin-Different-Phenotype (%) [3]: 0%; Total Cell Count [3]: 233; Population Apoptotic (%) [4]: 100%; Population Fragmented Nuclei (%) [4]: 19%; Population Healthy Nuclei (%) [4]: 75%; Population Hoechst High Intensity Objects (%) [4]: 0%; Population Membrane Permeable-Phenotype (%) [4]: 17%; Population Mitochondria Different-Phenotype (%) [4]: 12%; Population Mitotic Cells (%) [4]: 0%; Population Normal (%) [4]: 99%; Population Pyknosed Nuclei (%) [4]: 4%; Population Tubulin-Different-Phenotype (%) [4]: 12%; Total Cell Count [4]: 117; Population Apoptotic (%) [5]: 100%; Population Fragmented Nuclei (%) [5]: 42%; Population Healthy Nuclei (%) [5]: 51%; Population Hoechst High Intensity Objects (%) [5]: 11%; Population Membrane Permeable-Phenotype (%) [5]: 8%; Population Mitochondria Different-Phenotype (%) [5]: 3%; Population Mitotic Cells (%) [5]: 0%; Population Normal (%) [5]: 88%; Population Pyknosed Nuclei (%) [5]: 6%; Population Tubulin-Different-Phenotype (%) [5]: 5%; Total Cell Count [5]: 297; Population Apoptotic (%) [6]: 92%; Population Fragmented Nuclei (%) [6]: 12%; Population Healthy Nuclei (%) [6]: 80%; Population Hoechst High Intensity Objects (%) [6]: 2%; Population Membrane Permeable-Phenotype (%) [6]: 5%; Population Mitochondria Different-Phenotype (%) [6]: 2%; Population Mitotic Cells (%) [6]: 7%; Population Normal (%) [6]: 97%; Population Pyknosed Nuclei (%) [6]: 7%; Population Tubulin-Different-Phenotype (%) [6]: 4%; Total Cell Count [6]: 174; Population Apoptotic (%) [7]: 100%; Population Fragmented Nuclei (%) [7]: 34%; Population Healthy Nuclei (%) [7]: 53%; Population Hoechst High Intensity Objects (%) [7]: 8%; Population Membrane Permeable-Phenotype (%) [7]: 4%; Population Mitochondria Different-Phenotype (%) [7]: 5%; Population Mitotic Cells (%) [7]: 0%; Population Normal (%) [7]: 91%; Population Pyknosed Nuclei (%) [7]: 12%; Population Tubulin-Different-Phenotype (%) [7]: 2%; Total Cell Count [7]: 245; Population Fragmented Nuclei (%) [8]: 27%; Population Healthy Nuclei (%) [8]: 65%; Population Hoechst High Intensity Objects (%) [8]: 0%; Population Membrane Permeable-Phenotype (%) [8]: 21%; Population Mitochondria Different-Phenotype (%) [8]: 9%; Population Normal (%) [8]: 99%; Population Pyknosed Nuclei (%) [8]: 7%; Population Tubulin-Different-Phenotype (%) [8]: 14%; Total Cell Count [8]: 130; Population Apoptotic (%) [9]: 91%; Population Fragmented Nuclei (%) [9]: 35%; Population Healthy Nuclei (%) [9]: 53%; Population Hoechst High Intensity Objects (%) [9]: 10%; Population Membrane Permeable-Phenotype (%) [9]: 6%; Population Mitochondria Different-Phenotype (%) [9]: 1%; Population Mitotic Cells (%) [9]: 8%; Population Normal (%) [9]: 89%; Population Pyknosed Nuclei (%) [9]: 10%; Population Tubulin-Different-Phenotype (%) [9]: 2%; Total Cell Count [9]: 353; Population Apoptotic (%) [10]: 90%; Population Fragmented Nuclei (%) [10]: 12%; Population Healthy Nuclei (%) [10]: 79%; Population Hoechst High Intensity Objects (%) [10]: 1%; Population Membrane Permeable-Phenotype (%) [10]: 4%; Population Mitotic Cells (%) [10]: 9%; Population Normal (%) [10]: 98%; Population Pyknosed Nuclei (%) [10]: 7%; Population Tubulin-Different-Phenotype (%) [10]: 1%; Total Cell Count [10]: 270; Population Apoptotic (%) [11]: 100%; Population Fragmented Nuclei (%) [11]: 36%; Population Healthy Nuclei (%) [11]: 51%; Population Hoechst High Intensity Objects (%) [11]: 7%; Population Membrane Permeable-Phenotype (%) [11]: 9%; Population Mitochondria Different-Phenotype (%) [11]: 4%; Population Mitotic Cells (%) [11]: 0%; Population Normal (%) [11]: 92%; Population Pyknosed Nuclei (%) [11]: 12%; Population Tubulin-Different-Phenotype (%) [11]: 4%; Total Cell Count [11]: 289; Population Fragmented Nuclei (%) [12]: 25%; Population Healthy Nuclei (%) [12]: 70%; Population Hoechst High Intensity Objects (%) [12]: 2%; Population Membrane Permeable-Phenotype (%) [12]: 10%; Population Normal (%) [12]: 97%; Population Pyknosed Nuclei (%) [12]: 4%; Population Tubulin-Different-Phenotype (%) [12]: 7%; Total Cell Count [12]: 179
